{"source": "ChEMBL document CHEMBL3351677", "about": "“Design and synthesis of azaisoflavone analogs as phytoestrogen mimetics” (Eur J Med Chem, 2014)", "key": {"CV-1": {"tested_on": "CV-1", "experiment": "Selectivity ratio of maximum activation of human ERbeta expressed in CV1 cells to maximum activation of human ERalpha expressed in CV1 cells", "assay_type": "cell-based", "procedure,_shortened": "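CV-1 cells held in phenol red-free DMEM with 5% stripped FBS for 3 days, seeded at 1.5 × 10⁵ cells/well. Next day they were co-transfected for 6 h with 30 ng hERα or hERβ plus 100 ng ERE-luciferase, with a β-galactosidase vector for normalization. Treated 24 h, then luciferase read, β-gal absorbance at 410 nm. Each subtype's activation expressed relative to maximum with 20 nM E2; at least three experiments.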"}, "Homo sapiens": {"species_on_record": "Homo sapiens", "experiment": "Selectivity ratio of maximum inhibition of recombinant human ERbeta to maximum inhibition of recombinant human ERalpha by competitive binding assay", "procedure,_shortened": "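Competitive binding with [³H]-E2 (1 nM) for ERα and ERβ. Bound and free ligand separated by centrifugation at 12,000 × g for 2 min; supernatant radioactivity counted by liquid scintillation. Bound [³H]-E2 expressed relative to maximum receptor-bound ligand (10⁻⁷ M E2), versus 0.1% DMSO control; at least three separate experiments.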"}, "MCF7 [1]": {"tested_on": "MCF7", "experiment": "Growth inhibition in human MCF7 cells at 50 to 100 uM after 4 days by MTT assay", "assay_type": "functional, cell-based", "procedure,_shortened": "(§1)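 MCF-7 cells kept in DMEM with 10% FBS, then held 3 days in phenol red-free DMEM with 5% charcoal-dextran stripped FBS. Seeded at 1.5 × 10³ cells/well for 24 h, then treated with samples for 4 days; 0.1 nM E2 and 100 nM ICI served as controls. MTT (5 mg/mL in PBS) was added for 2 h, formazan dissolved in DMSO and absorbance read. Three independent experiments, mean ± SD, Dunnett test.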"}, "MCF7 [2]": {"tested_on": "MCF7", "experiment": "Stimulation of growth in human MCF7 cells at 5 to 20 uM after 4 days by MTT assay", "assay_type": "functional, cell-based", "procedure,_shortened": "as §1"}, "MCF7 [3]": {"tested_on": "MCF7", "experiment": "Growth inhibition in human MCF7 cells at 20 to 100 uM after 4 days by MTT assay", "assay_type": "functional, cell-based", "procedure,_shortened": "as §1"}, "MCF7 [4]": {"tested_on": "MCF7", "experiment": "Stimulation of growth in human MCF7 cells at 0.1 to 20 uM after 4 days by MTT assay", "assay_type": "functional, cell-based", "procedure,_shortened": "as §1"}, "MCF7 [5]": {"tested_on": "MCF7", "experiment": "Growth inhibition in human MCF7 cells at 5 to 100 uM after 4 days by MTT assay", "assay_type": "functional, cell-based", "procedure,_shortened": "as §1"}}, "note": "Activity calls are given as the source filed them. The rule behind the calls is not given here.", "data": [{"smiles": "CCn1cc(-c2ccc(O)cc2)c(=O)c2c(O)cc(O)cc21", "values": [{"measurement": "Selectivity ratio", "setting": "CV-1", "value": 0.8}, {"measurement": "Selectivity ratio", "setting": "Homo sapiens", "value": 1.6}, {"measurement": "growth inhibition (GI)", "setting": "MCF7 [1]", "value": "Active"}, {"measurement": "Activity", "setting": "MCF7 [2]", "value": "Active"}]}, {"smiles": "O=c1c(-c2ccc(O)cc2)c[nH]c2cc(O)ccc12", "values": [{"measurement": "Selectivity ratio", "setting": "CV-1", "value": 1.3}]}, {"smiles": "O=c1c(-c2ccc(O)cc2)coc2cc(O)cc(O)c12", "values": [{"measurement": "growth inhibition (GI)", "setting": "MCF7 [3]", "value": "Active"}, {"measurement": "Activity", "setting": "MCF7 [4]", "value": "Active"}]}, {"smiles": "CC(C)CCn1cc(-c2ccc(O)cc2)c(=O)c2ccc(O)cc21", "values": [{"measurement": "Selectivity ratio", "setting": "CV-1", "value": 3.4}, {"measurement": "growth inhibition (GI)", "setting": "MCF7 [5]", "value": "Active"}]}, {"smiles": "CCCn1cc(-c2ccc(O)cc2)c(=O)c2ccc(O)cc21", "values": [{"measurement": "Selectivity ratio", "setting": "CV-1", "value": 1.6}, {"measurement": "growth inhibition (GI)", "setting": "MCF7 [1]", "value": "Active"}, {"measurement": "Activity", "setting": "MCF7 [2]", "value": "Active"}]}, {"smiles": "CCCn1cc(-c2ccc(O)cc2)c(=O)c2ccccc21", "values": [{"measurement": "Selectivity ratio", "setting": "CV-1", "value": 0.5}, {"measurement": "growth inhibition (GI)", "setting": "MCF7 [1]", "value": "Active"}, {"measurement": "Activity", "setting": "MCF7 [2]", "value": "Active"}]}, {"smiles": "Cn1cc(-c2ccc(O)cc2)c(=O)c2ccc(O)cc21", "values": [{"measurement": "Selectivity ratio", "setting": "CV-1", "value": 6.4}]}, {"smiles": "CCn1cc(-c2ccc(O)cc2)c(=O)c2ccc(O)cc21", "values": [{"measurement": "Selectivity ratio", "setting": "CV-1", "value": 2.9}, {"measurement": "growth inhibition (GI)", "setting": "MCF7 [1]", "value": "Active"}, {"measurement": "Activity", "setting": "MCF7 [2]", "value": "Active"}]}, {"smiles": "O=c1c(-c2ccc(O)cc2)cn(Cc2ccccc2)c2cc(O)ccc12", "values": [{"measurement": "Selectivity ratio", "setting": "CV-1", "value": 1}, {"measurement": "growth inhibition (GI)", "setting": "MCF7 [5]", "value": "Active"}]}, {"smiles": "O=c1c(-c2ccc(O)cc2)c[nH]c2cc(O)cc(O)c12", "values": [{"measurement": "Selectivity ratio", "setting": "CV-1", "value": 2.9}, {"measurement": "Selectivity ratio", "setting": "Homo sapiens", "value": 12}, {"measurement": "growth inhibition (GI)", "setting": "MCF7 [1]", "value": "Active"}, {"measurement": "Activity", "setting": "MCF7 [2]", "value": "Active"}]}, {"smiles": "CCCn1cc(-c2ccc(O)cc2)c(=O)c2c(O)cc(O)cc21", "values": [{"measurement": "Selectivity ratio", "setting": "CV-1", "value": 0.3}, {"measurement": "Selectivity ratio", "setting": "Homo sapiens", "value": 1.4}, {"measurement": "growth inhibition (GI)", "setting": "MCF7 [5]", "value": "Active"}]}, {"smiles": "Cn1cc(-c2ccc(O)cc2)c(=O)c2c(O)cc(O)cc21", "values": [{"measurement": "Selectivity ratio", "setting": "CV-1", "value": 1.3}, {"measurement": "Selectivity ratio", "setting": "Homo sapiens", "value": 2.6}, {"measurement": "growth inhibition (GI)", "setting": "MCF7 [1]", "value": "Active"}, {"measurement": "Activity", "setting": "MCF7 [2]", "value": "Active"}]}]}
